Results on 34 molecules are retold here after ChEMBL document CHEMBL1140988 (Eur J Med Chem, 2008).

Assay [1] concerns the target T1, Cannabinoid receptor 1 (Homo sapiens, UniProt P21554). Kind of assay: Displacement of [3H]CP-55940 from human CB1 receptor expressed in CHO cells at 10 uM. Type of assay: cell-based. In a few lines: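 Competitive binding on membranes of CHO cells expressing human CB1, run by an outside contract lab. Radioligand was [3H]-CP 55940 at 0.5 nM and test compound was at 10 μM. Non-specific binding was set with an excess of unlabelled ligand. Values are % of control specific binding (displacement), n = 2.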
A general note: In a radioligand displacement assay an active substance lowers the binding of a labelled ligand.

In assay [2] the target is T2, Cannabinoid receptor 2 (Homo sapiens, UniProt P34972). Kind of assay: Displacement of [3H]WIN-55212-2 from human CB2 receptor expressed in CHO cells at 10 uM. Type of assay: cell-based. In a few lines:
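Human CB2 expressed in CHO cell membranes, competitive binding run by an outside contract lab. [3H]-WIN 55212-2 at 0.8 nM was displaced by test compound at 10 μM. Specific binding is total minus non-specific, the latter measured with excess unlabelled ligand. Reported as % displacement of control specific binding, n = 2.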

For assay [3], the target named is T1, Cannabinoid receptor 1. Kind of assay: biochemical. It counts as cell-based, CHO.
The target of assay [4] is T2, Cannabinoid receptor 2. Kind of assay: Displacement of [3H]WIN-55212-2 from human CB2 receptor expressed in CHO cells. It counts as cell-based. In a few lines:
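Non-specific binding was defined with excess unlabelled ligand. Ki was derived from IC50 by the Cheng-Prusoff equation, Ki = IC50/(1 + L/KD), using radioligand concentration and KD.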

T2 sequence (P34972 whole entry): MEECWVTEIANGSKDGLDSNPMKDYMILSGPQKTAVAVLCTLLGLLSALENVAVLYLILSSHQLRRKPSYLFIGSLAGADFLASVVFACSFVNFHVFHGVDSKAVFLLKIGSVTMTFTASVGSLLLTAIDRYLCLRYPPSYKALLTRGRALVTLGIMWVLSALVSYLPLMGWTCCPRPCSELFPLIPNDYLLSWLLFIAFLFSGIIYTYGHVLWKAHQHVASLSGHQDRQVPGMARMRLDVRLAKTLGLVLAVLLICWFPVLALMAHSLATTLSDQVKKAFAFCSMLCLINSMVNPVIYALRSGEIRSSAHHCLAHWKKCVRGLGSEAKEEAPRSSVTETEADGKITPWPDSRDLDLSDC
T1 sequence (P21554 whole entry): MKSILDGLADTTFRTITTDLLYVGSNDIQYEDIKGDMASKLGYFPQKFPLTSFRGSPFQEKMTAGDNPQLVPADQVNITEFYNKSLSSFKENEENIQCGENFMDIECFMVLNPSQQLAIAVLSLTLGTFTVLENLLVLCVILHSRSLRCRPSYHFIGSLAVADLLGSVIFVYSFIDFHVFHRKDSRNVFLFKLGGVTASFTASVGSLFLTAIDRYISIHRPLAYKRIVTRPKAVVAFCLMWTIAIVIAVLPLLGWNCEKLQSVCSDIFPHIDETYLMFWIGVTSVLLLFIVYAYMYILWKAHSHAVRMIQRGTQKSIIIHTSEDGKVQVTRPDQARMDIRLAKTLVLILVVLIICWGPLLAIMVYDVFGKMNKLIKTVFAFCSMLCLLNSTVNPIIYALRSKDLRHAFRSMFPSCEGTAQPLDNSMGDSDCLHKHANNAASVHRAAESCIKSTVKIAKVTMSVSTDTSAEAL

`O=C(NC1CCCCC1)c1cnn(-c2ccc(Cl)cc2Cl)c1-c1ccc(I)cc1`: the results for the Activity at Cannabinoid receptor 1 [1] and at Cannabinoid receptor 2 [2] were 64% and 59%, respectively.
Turning to `COc1ccc(-c2c(C(=O)NC3CCCCC3)cnn2-c2ccc(Cl)cc2Cl)cc1`, the Activity at Cannabinoid receptor 1 [1] amounted to 64%; at Cannabinoid receptor 2 [2], 76%.
The like results for `O=C(NN1CCCCC1)c1cnn(-c2ccc(Cl)cc2Cl)c1-c1ccc(Br)cc1` were, in that order, 74% and 55%.
As usually defined, the Ki is a dissociation constant, usually derived from enzyme kinetics or from competition with a known ligand. A lower Ki goes with a stronger hold on the target. Take `CN1CCN(NC(=O)c2cnn(-c3ccc(Cl)cc3Cl)c2-c2ccc(Cl)cc2)CC1`: the Activity on Cannabinoid receptor 1 [1] is 61%; on Cannabinoid receptor 2 [2], -23%. This molecule also had an inhibition constant (Ki) on Cannabinoid receptor 1 [3] of 16000 nM.
For `O=C(NC1CCCCCC1)c1cnn(-c2ccc(Cl)cc2Cl)c1-c1ccc(Br)cc1`, in that order: 88%, 60% and 1100 nM.
For the molecule `O=C(NC1CCCCCCC1)c1cnn(-c2ccc(Cl)cc2Cl)c1-c1ccc(Cl)cc1`, the Activity on Cannabinoid receptor 1 [1] is 84%; at Cannabinoid receptor 2 [2], 44%.
The like results for `O=C(NN1CC2CCCC2C1)c1cnn(-c2ccc(Cl)cc2Cl)c1-c1ccc(Cl)cc1` (centres undefined) were, in that order, 86% and 56%.
For `O=C(NC1CCCC1)c1cnn(-c2ccc(Cl)cc2Cl)c1-c1ccc(Cl)cc1`, in that order: 82% and 61%.
`O=C(NC1CC1)c1cnn(-c2ccc(Cl)cc2Cl)c1-c1ccc(Cl)cc1`: the Activity at Cannabinoid receptor 1 [1] was 87%; on Cannabinoid receptor 2 [2] it was 30%. Also, the figures for the Ki on Cannabinoid receptor 1 [3] and at Cannabinoid receptor 2 [4] were 850 nM and 21 µM, respectively.
As to `O=C(NC1CCCCC1)c1cnn(-c2ccc(Cl)cc2Cl)c1-c1ccc(Cl)cc1`, the Activity came to 68% on Cannabinoid receptor 1 [1] and 52% on Cannabinoid receptor 2 [2].
As to `Cc1ccc(-c2c(C(=O)NC3CCCCC3)cnn2-c2ccc(Cl)cc2Cl)cc1`, the Activity stood at 48% on Cannabinoid receptor 1 [1] and 46% at Cannabinoid receptor 2 [2].
For `O=C(NN1CCOCC1)c1cnn(-c2ccc(Cl)cc2Cl)c1-c1ccc(F)cc1`, the Activity was 30% on Cannabinoid receptor 1 [1] and -9% at Cannabinoid receptor 2 [2].
For `O=C(c1cnn(-c2ccc(Cl)cc2Cl)c1-c1ccc(Cl)cc1)N1CCCCC1`, in that order: 59% and 45%.
For the molecule `O=C(NN1CCCCC1)c1cnn(-c2ccc(Cl)cc2Cl)c1-c1ccc(Cl)cc1`, the values for the Activity at Cannabinoid receptor 1 [1] and at Cannabinoid receptor 2 [2] were 79% and 37%, respectively.
Turning to `O=C(NN1CCCCC1)c1cnn(-c2ccc(Cl)cc2Cl)c1-c1ccc(I)cc1`, the Activity on Cannabinoid receptor 1 [1] was 94%; at Cannabinoid receptor 2 [2] it was 84%. For the same molecule, the figures for the Ki on Cannabinoid receptor 1 [3] and at Cannabinoid receptor 2 [4] were 1300 nM and 1.9 µM, respectively.
As for `O=C(NC1CCCCC1)c1cnn(-c2ccc(Cl)cc2Cl)c1-c1ccc(Br)cc1`, the Activity was found to be 81% on Cannabinoid receptor 1 [1] and 44% on Cannabinoid receptor 2 [2].
Consider `O=C(NC1CC1)c1cnn(-c2ccc(Cl)cc2Cl)c1-c1ccc(Br)cc1`, for which the Activity at Cannabinoid receptor 1 [1] came to 84%; at Cannabinoid receptor 2 [2], 43%. Besides, the Ki on Cannabinoid receptor 1 [3] was 1000 nM.
As to `O=C(NN1CCCCC1)c1cnn(-c2ccc(Cl)cc2Cl)c1-c1ccc(F)cc1`, the Activity on Cannabinoid receptor 1 [1] amounted to 43%; on Cannabinoid receptor 2 [2] it was 7%.
The like results for `COc1ccc(-c2c(C(=O)NN3CCCCC3)cnn2-c2ccc(Cl)cc2Cl)cc1` were, in that order, 58% and 70%.
For `O=C(NC1CCCCCC1)c1cnn(-c2ccc(Cl)cc2Cl)c1-c1ccc(Cl)cc1`, the Activity was 78% on Cannabinoid receptor 1 [1] and 50% on Cannabinoid receptor 2 [2].
In the case of `O=C(c1cnn(-c2ccc(Cl)cc2Cl)c1-c1ccc(Cl)cc1)N1CCc2ccccc2C1`, the Activity on Cannabinoid receptor 1 [1] was determined as 58%; at Cannabinoid receptor 2 [2] it was 69%.
Take `O=C(c1cnn(-c2ccc(Cl)cc2Cl)c1-c1ccc(Cl)cc1)N1CCCC1`: the Activity amounted to 49% on Cannabinoid receptor 1 [1] and 43% on Cannabinoid receptor 2 [2].
`CN1CCN(NC(=O)c2cnn(-c3ccc(Cl)cc3Cl)c2-c2ccc(Br)cc2)CC1`: the Activity on Cannabinoid receptor 1 [1] is 67%; on Cannabinoid receptor 2 [2], -12%. The inhibition constant Ki at Cannabinoid receptor 1 [3] amounted to 2600 nM; at Cannabinoid receptor 2 [4], 30 µM.
On to `O=C(NC1CC1)c1cnn(-c2ccc(Cl)cc2Cl)c1-c1ccc(I)cc1`, for which the Activity at Cannabinoid receptor 1 [1] was found to be 91%; on Cannabinoid receptor 2 [2], 60%. Besides, the affinity on Cannabinoid receptor 1 [3], expressed as Ki, was 210 nM.
With `O=C(NN1CCOCC1)c1cnn(-c2ccc(Cl)cc2Cl)c1-c1ccc(Cl)cc1`, the Activity at Cannabinoid receptor 1 [1] was found to be 65%; at Cannabinoid receptor 2 [2], 12%.
For the molecule `O=C(NC1CCCCCC1)c1cnn(-c2ccc(Cl)cc2Cl)c1-c1ccc(I)cc1`, the Activity on Cannabinoid receptor 1 [1] was 90%; at Cannabinoid receptor 2 [2], 61%. Further, the Ki at Cannabinoid receptor 1 [3] was found to be 1100 nM.
Regarding `O=C(NC12CC3CC(CC(C3)C1)C2)c1cnn(-c2ccc(Cl)cc2Cl)c1-c1ccc(I)cc1`, the Activity came to 76% at Cannabinoid receptor 1 [1] and 44% at Cannabinoid receptor 2 [2].
The like results for `O=C(NC12CC3CC(CC(C3)C1)C2)c1cnn(-c2ccc(Cl)cc2Cl)c1-c1ccc(Cl)cc1` were, in that order, 72% and 22%.
For `CN1CCN(NC(=O)c2cnn(-c3ccc(Cl)cc3Cl)c2-c2ccc(I)cc2)CC1`, in that order: 78% and 42%.
With `Cc1ccc(-c2c(C(=O)NN3CCCCC3)cnn2-c2ccc(Cl)cc2Cl)cc1`, the Activity turned out to be 29% on Cannabinoid receptor 1 [1] and 27% on Cannabinoid receptor 2 [2].
For `O=C(NC1CCCCC1)c1cnn(-c2ccc(Cl)cc2Cl)c1-c1ccc(F)cc1`, the Activity on Cannabinoid receptor 1 [1] was 69%; on Cannabinoid receptor 2 [2], 18%.
For `O=C(NCCN1CCCCC1)c1cnn(-c2ccc(Cl)cc2Cl)c1-c1ccc(Cl)cc1`, in that order: 39% and 14%.
For `O=C(NN1CCCCCC1)c1cnn(-c2ccc(Cl)cc2Cl)c1-c1ccc(Cl)cc1`, in that order: 75% and 64%.
`O=C(NC1CC1)c1cnn(-c2ccc(Cl)cc2Cl)c1-c1ccc(F)cc1`: the Activity turned out to be 62% on Cannabinoid receptor 1 [1] and 7% at Cannabinoid receptor 2 [2].
